Test results from article PMC3962784 (Journal of medicinal chemistry, 2013).

Columns and labels:
[1] = molecular target: T1, full length Cal1 (full length porcine calpain) (Sus scrofa, UniProt P35750); assay: Calpain inhibition kinetics, Suc-LLVY-AMC progress curves; type: biochemical; settings: for Calpain1 rel (ki/Ki calculated relative to E-64): E-64 = 1; for Relative selectivity for inhibition of Cal1 over papain (in words): assessed using ki/Ki; for Calpain1 ki/Ki / Calpain1 ki: full length Cal1; for Calpain1 ki/Ki: mean ± S.D. of triplicate; for Calpain1 ki: inhibition rate constant; for 10^2 × ki/Ki Cal1 / ki/Ki papain: selectivity ratio Cal1 over papain
T1 sequence (P35750 1-714): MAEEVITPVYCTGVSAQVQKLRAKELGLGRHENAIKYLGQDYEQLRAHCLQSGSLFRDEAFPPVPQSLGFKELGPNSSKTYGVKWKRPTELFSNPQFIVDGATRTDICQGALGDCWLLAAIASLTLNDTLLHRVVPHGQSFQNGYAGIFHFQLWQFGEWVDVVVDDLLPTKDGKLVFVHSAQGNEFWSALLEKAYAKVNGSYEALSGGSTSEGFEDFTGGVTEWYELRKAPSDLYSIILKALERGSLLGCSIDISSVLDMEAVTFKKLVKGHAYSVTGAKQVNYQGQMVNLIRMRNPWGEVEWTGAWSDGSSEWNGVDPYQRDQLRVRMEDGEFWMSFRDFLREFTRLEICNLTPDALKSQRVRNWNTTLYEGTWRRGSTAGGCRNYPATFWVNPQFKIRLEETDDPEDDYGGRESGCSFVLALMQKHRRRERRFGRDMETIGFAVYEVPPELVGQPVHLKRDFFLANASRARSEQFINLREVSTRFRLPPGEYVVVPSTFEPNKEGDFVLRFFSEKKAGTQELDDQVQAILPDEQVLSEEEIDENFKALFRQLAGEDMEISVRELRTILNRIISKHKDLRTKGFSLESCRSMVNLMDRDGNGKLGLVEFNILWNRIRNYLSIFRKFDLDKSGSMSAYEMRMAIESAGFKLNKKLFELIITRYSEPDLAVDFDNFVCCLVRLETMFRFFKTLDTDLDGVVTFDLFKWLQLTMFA
T1 sequence (P04574 1-266 partner): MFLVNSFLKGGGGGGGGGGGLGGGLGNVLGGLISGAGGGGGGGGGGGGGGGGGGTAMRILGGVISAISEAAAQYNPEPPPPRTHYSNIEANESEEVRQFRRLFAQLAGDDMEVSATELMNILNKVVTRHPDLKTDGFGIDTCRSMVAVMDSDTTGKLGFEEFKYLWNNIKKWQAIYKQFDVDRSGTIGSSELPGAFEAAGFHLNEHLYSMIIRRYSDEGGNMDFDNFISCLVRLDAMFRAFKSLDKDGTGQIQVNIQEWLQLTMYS

papain = molecular target: T2, papain (Carica papaya, UniProt P00784); assay: Papain inhibition kinetics, Suc-LLVY-AMC progress curves; type: biochemical; settings: for Papain rel (ki/Ki calculated relative to E-64): E-64 = 1; for Papain ki: inhibition rate constant; for Papain ki/Ki: mean ± S.D. of triplicate
T2 sequence (P00784 134-345): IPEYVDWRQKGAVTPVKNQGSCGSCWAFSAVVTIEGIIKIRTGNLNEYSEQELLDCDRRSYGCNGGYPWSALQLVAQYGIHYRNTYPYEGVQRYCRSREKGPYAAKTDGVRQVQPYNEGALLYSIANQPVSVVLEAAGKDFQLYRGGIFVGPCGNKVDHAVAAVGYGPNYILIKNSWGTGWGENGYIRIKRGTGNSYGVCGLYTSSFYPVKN
In short: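 Papain (236 pM) in 100 mM NaCl, 50 mM HEPES pH 7.6, 1 mM TCEP with 30 µM Suc-LLVY-AMC and inhibitor at 0.5–50 µM, 30 °C. Organic solvent (acetonitrile/DMSO 1:1) stayed below 2%. AMC release was followed over time at Ex/Em 346/444 nm. Constants came from varied enzyme and inhibitor concentrations, and selectivity from ki/Ki with E-64 as 1.0. Triplicates.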

[2] = molecular target: recombinant rat Cal1cat (Cal1 catalytic domain) active site Cys (Rattus norvegicus, UniProt P97571); assay: LC-MS/MS examination of inhibitor modified Cal1cat active site; type: binding; settings: co-incubation of Cal1cat (1 μM) with E-64 and 22a, both 5 μM
Chain of recombinant rat Cal1cat (Cal1 catalytic domain) active site Cys (P97571 55-354 limits assumed): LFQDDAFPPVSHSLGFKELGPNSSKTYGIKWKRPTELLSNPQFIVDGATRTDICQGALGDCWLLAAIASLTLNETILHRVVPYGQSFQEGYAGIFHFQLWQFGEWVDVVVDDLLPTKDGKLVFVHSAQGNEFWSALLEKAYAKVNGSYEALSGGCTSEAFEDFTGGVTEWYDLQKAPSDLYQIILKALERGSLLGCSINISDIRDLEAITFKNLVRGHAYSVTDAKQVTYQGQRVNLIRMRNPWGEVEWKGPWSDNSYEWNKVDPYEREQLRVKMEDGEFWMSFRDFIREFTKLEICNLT
In short: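 Recombinant rat Cal1cat from E. coli (1 μM), activated with CaCl2 (10 mM), co-incubated 20 min with both inhibitors at 5 μM each. Quenched with EDTA, run on SDS-PAGE; band excised, alkylated in-gel with IAA (100 mM, 60 min), trypsin-digested. Ion-trap LC-MS/MS, reverse-phase column, ACN/water with 0.1% formic acid. Semiquantitative EIC of modified peptides against non-active-site IAA-capped peptide internal standard.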

Row | SMILES | Calpain1 rel (ki/Ki calculated relative to E-64) [1] | Relative selectivity for inhibition of Cal1 over papain (in words) [1] | Calpain1 ki/Ki [1] [×l0^−4 s^−1M^−1] | Calpain1 ki [1] [s⁻¹] | 10^2 × ki/Ki Cal1 / ki/Ki papain [1] | Papain rel (ki/Ki calculated relative to E-64) (papain) | Papain ki (papain) [s⁻¹] | Papain ki/Ki (papain) [×l0^−4s^−1M^−1] | Competitive modification of Cal1cat active site [2]
1 | O=C(NCc1cn(-c2ccc(F)cc2)nn1)[C@H](Cc1cscn1)NC(=O)[C@H]1O[C@@H]1C(=O)O [compound 36, (2S,3S)-3-((S)-1-((1-(4-fluorophenyl)-1H-1,2,3-triazol-4-yl)methylamino)-1-oxo-3-(thiazol-4-yl)propan-2-ylcarbamoyl)oxirane-2-carboxylic acid] | 1.1 | show Cal1 selectivity | 3.31±0.32 | 0.10 | 5.0 | 0.12 | 12.7 | 66.2 ±7.4 | 
2 | CC(C)C[C@H](NC(=O)[C@H]1O[C@@H]1C(=O)O)C(=O)NCCCCN=C(N)N [E-64, L-trans-epoxysuccinyl-leucylamido(4-guanidino)butane, reference compound] |  |  | 3.02±0.15 | 0.12 | 0.54 |  | 28.6 | 563 ± 52 | 
3 | C#Cc1ccc(-c2csc(NC(=O)[C@H](Cc3cscn3)NC(=O)[C@H]3O[C@@H]3C(=O)O)n2)cc1 [compound 32, (2S,3S)-3-((S)-1-(4-(4-ethynylphenyl)thiazol-2-ylamino)-1-oxo-3-(thiazol-4-yl)propan-2-ylcarbamoyl)oxirane-2-carboxylic acid] | 1.3 | show Cal1 selectivity | 3.89±0.41 | 0.14 | 1.74 | 0.40 | 21.6 | 223 ± 2.4 | 
4 | CC(C)C[C@H](NC(=O)[C@H]1O[C@@H]1C(=O)O)C(=O)Nc1nc(-c2ccc(F)cc2)cs1 [22a, (2S,3S)-3-((S)-1-(4-(4-fluorophenyl)thiazol-2-ylamino)-4-methyl-1-oxopentan-2-ylcarbamoyl)oxirane-2-carboxylic acid] |  |  |  | 0.16 |  |  | 17.1 |  | relatively greater modification by 22a
5 | O=C(Nc1nc(-c2ccc(F)cc2)cs1)[C@H](Cc1cscn1)NC(=O)[C@H]1O[C@@H]1C(=O)O [compound 31, 3-((S)-1-(4-(4-fluorophenyl)thiazol-2-ylamino)-1-oxo-3-(thiazol-4-yl)propan-2-ylcarbamoyl)oxirane-2-carboxylic acid] | 0.98 | show Cal1 selectivity | 2.96±0.14 | 0.08 | 1.06 | 0.50 | 14.8 | 279 ± 47 | 
